According to ChEMBL document CHEMBL2163205 (J Med Chem, 2012):
≈ marks a conversion by molar mass, not a printed value.

Tests used:
[1] = Intrinsic clearance in human liver microsomes assessed as metabolic turnover
[2] = biological target: T1, Cathepsin K (Homo sapiens, UniProt P43235); experiment: Inhibition of human recombinant CatK assessed as suppression of enzyme-mediated Z-Phe-Arg-AMC cleavage incubated for 1 hrs by QFRET assay
T1 sequence (P43235 whole entry): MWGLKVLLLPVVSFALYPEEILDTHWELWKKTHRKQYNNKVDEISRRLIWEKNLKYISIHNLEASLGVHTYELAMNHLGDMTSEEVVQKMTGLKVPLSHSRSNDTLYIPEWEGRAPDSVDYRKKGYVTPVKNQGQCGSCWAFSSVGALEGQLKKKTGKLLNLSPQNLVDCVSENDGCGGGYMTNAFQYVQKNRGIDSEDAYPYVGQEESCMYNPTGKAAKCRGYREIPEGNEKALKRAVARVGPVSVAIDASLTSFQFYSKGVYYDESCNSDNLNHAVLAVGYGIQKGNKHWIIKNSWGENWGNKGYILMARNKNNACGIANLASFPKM

[3] = biological target: Procathepsin L (Homo sapiens, UniProt P07711); experiment: Inhibition of human recombinant CatL assessed as suppression of enzyme-mediated Z-Phe-Arg-AMC cleavage by QFRET assay
Chain of Procathepsin L (P07711 whole entry): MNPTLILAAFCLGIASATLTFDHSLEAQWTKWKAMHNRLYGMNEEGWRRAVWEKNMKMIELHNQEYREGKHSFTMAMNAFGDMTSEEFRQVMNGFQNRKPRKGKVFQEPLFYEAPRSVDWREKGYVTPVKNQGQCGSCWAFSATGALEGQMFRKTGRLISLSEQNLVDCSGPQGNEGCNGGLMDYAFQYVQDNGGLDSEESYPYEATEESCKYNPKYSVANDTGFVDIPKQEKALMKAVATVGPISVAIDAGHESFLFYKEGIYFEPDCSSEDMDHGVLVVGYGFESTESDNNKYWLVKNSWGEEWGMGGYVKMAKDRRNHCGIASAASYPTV
Summary of the method: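 Recombinant human Cat L at 0.1 nM final was preincubated with compound for 30 min, then Z-Phe-Arg-AMC (10 μM final) was added. QFRET cleavage was run 1 h at room temperature and stopped with acetic acid. Fluorescence read at ex 360/em 425 nm; IC50 by variable-slope nonlinear regression.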

[4] = Intrinsic clearance in rat liver microsomes assessed as metabolic turnover
[5] = biological target: Cathepsin B (Homo sapiens, UniProt P07858); experiment: Inhibition of human recombinant CatB assessed as suppression of enzyme-mediated Z-Arg-Arg-AMC cleavage by QFRET assay
Summary of the method: (§1)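 Recombinant human Cat B at 0.5 nM final was preincubated with compound for 30 min at room temperature. Z-Arg-Arg-AMC (100 μM final) was added in potassium phosphate buffer, pH 6.4, incubated 1 h, then stopped with acetic acid. Fluorescence read at ex 360/em 425 nm with background correction; IC50 by nonlinear regression.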

[6] = biological target: Cathepsin S (Homo sapiens, UniProt P25774); experiment: Inhibition of human recombinant CatS assessed as suppression of enzyme-mediated Z-Val-Val-Arg-AMC cleavage by QFRET assay
Chain of Cathepsin S (P25774 whole entry): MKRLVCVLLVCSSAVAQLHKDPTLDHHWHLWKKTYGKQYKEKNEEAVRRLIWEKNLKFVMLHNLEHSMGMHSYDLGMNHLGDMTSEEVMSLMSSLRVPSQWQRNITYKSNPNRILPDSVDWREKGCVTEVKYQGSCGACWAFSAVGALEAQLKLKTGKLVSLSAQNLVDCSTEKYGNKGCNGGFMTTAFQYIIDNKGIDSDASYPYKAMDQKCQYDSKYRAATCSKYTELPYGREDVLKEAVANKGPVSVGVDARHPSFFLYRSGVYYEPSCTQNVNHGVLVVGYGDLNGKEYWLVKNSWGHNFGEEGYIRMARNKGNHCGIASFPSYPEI
Summary of the method: as §1, with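 “S” for “B”, “Z-Val-Val-Arg-AMC” for “Z-Arg-Arg-AMC”, “AMC fluorescence” for “Fluorescence”, “nm;” for “nm with background correction;”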

[7] = Lipophilicity, log D of the compound at pH 7.4; details: buffer
[8] = Aqueous solubility of the compound at pH 7.4; details: buffer

microsomal CLint [1] | IC50 [2] | IC50 ([3]; read-out: IC50) | microsomal CLint [4] | IC50 [5] | IC50 [6] | IC50 [3] | logD [7] | solubility [8] | Compound
18 µL/min/mg | < 1 nM | > 40000 nM | > 250 µL/min/mg | 1420 nM | – | – | – | – | N#CCNC(=O)[C@@H]1CCCC[C@H]1C(=O)N1CCc2[nH]c3ccc(F)cc3c2C1
79 µL/min/mg | 4 nM | – | 303 µL/min/mg | > 2900 nM | > 4000 nM | Not Active | – | – | CSc1cccc2c3c([nH]c12)CCN(C(=O)[C@@H]1CCCC[C@H]1C(=O)NC1(C#N)CC1)C3
– | 3 nM | – | – | – | 258 nM | – | – | – | N#CC(NC(=O)[C@@H]1CCCC[C@H]1C(=O)N1CCN(c2ccc(F)cc2)CC1)c1ccccc1 (stereo partly drawn)
< 2 µL/min/mg | 73 nM | > 100000 nM | 12 µL/min/mg | 8750 nM | 2110 nM | – | 0.9 | > 4900 µM | N#CCNC(=O)[C@@H]1CCCC[C@H]1C(=O)N1CCCCC1
33 µL/min/mg | – | – | 82 µL/min/mg | > 2900 nM | > 4000 nM | Not Active | 4.2 | 74 µM (≈ 33.9 µg/mL) | N#CC1(NC(=O)[C@@H]2CCCC[C@H]2C(=O)N2CCc3[nH]c4ccc(C(F)(F)F)cc4c3C2)CC1
55 µL/min/mg | < 1 nM | – | 311 µL/min/mg | > 2900 nM | > 4000 nM | Not Active | 3 | 470 µM (≈ 192 µg/mL) | N#CC1(NC(=O)[C@@H]2CCCC[C@H]2C(=O)N2CCc3[nH]c4c(F)cccc4c3C2)CC1
26 µL/min/mg | 5 nM | – | 116 µL/min/mg | > 2900 nM | > 4000 nM | Not Active | 3.8 | 150 µM (≈ 68.8 µg/mL) | N#CC1(NC(=O)[C@@H]2CCCC[C@H]2C(=O)N2CCc3[nH]c4c(C(F)(F)F)cccc4c3C2)CC1
7.7 µL/min/mg | 7 nM | > 100000 nM | 115 µL/min/mg | 455 nM | 1030 nM | – | 1.8 | 640 µM (≈ 227 µg/mL) | N#CCNC(=O)[C@@H]1CCCC[C@H]1C(=O)N1CCN(c2ccccc2)CC1
87 µL/min/mg | – | – | > 350 µL/min/mg | > 2900 nM | > 4000 nM | Not Active | 3.7 | 130 µM (≈ 55.2 µg/mL) | N#CC1(NC(=O)[C@@H]2CCCC[C@H]2C(=O)N2CCc3[nH]c4ccc(Cl)cc4c3C2)CC1
– | 17.3 nM | > 40000 nM | – | 73500 nM | > 70000 nM | – | 3.5 | – | C[C@@H](C#N)NC(=O)[C@@H]1CCCC[C@H]1C(=O)N1CCc2[nH]c3ccc(F)cc3c2C1
46 µL/min/mg | 2 nM | – | 226 µL/min/mg | > 2900 nM | – | Not Active | – | – | N#CC1(NC(=O)[C@@H]2CCCC[C@H]2C(=O)N2CCc3[nH]c4c(Cl)cccc4c3C2)CC1
– | < 1 nM | – | – | – | 183 nM | – | – | – | CC(C)(F)C[C@H](N[C@@H](c1ccc(-c2ccc(S(C)(=O)=O)cc2)cc1)C(F)(F)F)C(=O)NC1(C#N)CC1 [ODANACATIB]
– | 1 nM | – | – | – | 76 nM | – | – | – | COc1ccccc1C(C#N)NC(=O)[C@@H]1CCCC[C@H]1C(=O)N1CCN(Cc2ccc(F)cc2)CC1 (stereo partly drawn)
4.5 µL/min/mg | 18 nM | > 100000 nM | 41 µL/min/mg | – | – | – | – | – | N#CCNC(=O)[C@@H]1CCCC[C@H]1C(=O)N1CC=CCC1
43 µL/min/mg | 4 nM | – | 164 µL/min/mg | > 2900 nM | – | Not Active | – | – | N#CC1(NC(=O)[C@@H]2CCCC[C@H]2C(=O)N2CCc3[nH]c4c(Br)cccc4c3C2)CC1
– | 50 nM | – | – | > 2900 nM | > 4000 nM | Not Active | 4.1 | 84 µM (≈ 36.3 µg/mL) | CC(C)c1ccc2[nH]c3c(c2c1)CN(C(=O)[C@@H]1CCCC[C@H]1C(=O)NC1(C#N)CC1)CC3
23 µL/min/mg | 2 nM | 3110 nM | 145 µL/min/mg | 712 nM | – | – | – | – | N#CCNC(=O)[C@@H]1CCCC[C@H]1C(=O)N1CCc2ccccc2C1
